According to ChEMBL document CHEMBL1629474, “Massive screening yields novel and selective Trypanosoma cruzi triosephosphate isomerase dimer-interface-irreversible inhibitors with anti-trypanosomal activity” (Eur J Med Chem, 2010):
The source made the active and inactive calls. No rule for the calls is given here.

Columns and labels:
[1] = Selectivity for Trypanosoma cruzi triosephosphate isomerase over human triosephosphate isomerase
[2] = test system: Trypanosoma cruzi; assay: Antiparasitic activity against Trypanosoma cruzi T2 epimastigotes assessed as growth inhibition at 25 uM after 5 days; format: functional
Outline: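 Late-log epimastigotes were grown axenically at 28 °C in BHI-tryptose with 5% fetal calf serum and seeded at 2×10^6/mL in medium containing compound (DMSO stock; final DMSO ≤1%, 1% DMSO control). Growth was read as A590 at day 0 and day 5. Inhibition = {1 − [(Ap − A0p)/(Ac − A0c)]} × 100. Means of two experiments.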

[3] = molecular target: Triosephosphate isomerase, glycosomal (Trypanosoma cruzi) (UniProt P52270); assay: Inhibition of Trypanosoma cruzi triosephosphate isomerase at 100 uM after 2 hrs
Triosephosphate isomerase, glycosomal (Trypanosoma cruzi), sequence (P52270 whole entry): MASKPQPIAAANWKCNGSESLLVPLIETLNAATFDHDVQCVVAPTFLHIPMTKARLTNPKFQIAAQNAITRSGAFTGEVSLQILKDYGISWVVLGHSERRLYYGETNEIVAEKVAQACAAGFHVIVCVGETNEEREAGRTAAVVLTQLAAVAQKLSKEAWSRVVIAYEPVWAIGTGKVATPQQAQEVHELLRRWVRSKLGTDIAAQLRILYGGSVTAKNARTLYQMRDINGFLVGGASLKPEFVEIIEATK
Outline: (§1)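 Recombinant E. coli-expressed enzyme, dialyzed into 100 mM triethanolamine/10 mM EDTA pH 7.4, was incubated with compound (DMSO stock) in 100 mM triethanolamine, 10 mM EDTA, pH 7.4, 10% DMSO at 36 °C for 2 h. An aliquot was then assayed for activity (glyceraldehyde 3-phosphate to dihydroxyacetone phosphate, α-glycerol phosphate dehydrogenase-coupled) with 5 ng enzyme. Irreversible inhibition was scored as loss of activity; means of two experiments.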

[4] = molecular target: Triosephosphate isomerase, glycosomal (Trypanosoma cruzi) (UniProt P52270); assay: Inhibition of Trypanosoma cruzi triosephosphate isomerase at 400 uM after 2 hrs; outline: as §1

Row | SMILES | Ratio [1] | inhibition [3] | inhibition [4] | Activity [2]
1 | [O-][n+]1onc2ccc(/C=C/c3ccc4c(c3)OCO4)cc21 | > 4 | 21% | 70% | Active
2 | NC(=S)N/N=C/c1ccc([N+](=O)[O-])o1 | > 4 | 57% | 85% | Active
3 | C/C(=C\c1ccc(Br)cc1)[N+](=O)[O-] | > 4 | 0% | 95% | Active
4 | O=C1C(=Cc2ccc([N+](=O)[O-])s2)C(=O)N(CCc2ccccc2)S(=O)(=O)N1CCc1ccccc1 | > 4 | 68% | 82% | Active
5 | CCOC(=O)c1nc(-c2cc(C(C)(C)C)c(O)c(C(C)(C)C)c2)ns1 | > 4 | 65% | 87% | Active
6 | O=c1c2cc([N+](=O)[O-])ccc2n2n1CCCCC2 | > 4 | – | 4% | Active
7 | COCCNC(=O)/C=C/c1ccc([N+](=O)[O-])o1 | > 4 | – | 0% | Active
8 | CCNC(=S)N/N=C/c1ccc([N+](=O)[O-])o1 | > 4 | – | 3% | Active
9 | C=CCNC(=S)N/N=C/c1ccc([N+](=O)[O-])s1 | > 4 | – | 58% | Active
10 | CCCCNC(=O)N/N=C/c1ccc([N+](=O)[O-])o1 | > 4 | 17% | 0% | Active
11 | CCCCCCCNC(=O)N/N=C/c1ccc([N+](=O)[O-])o1 | > 4 | – | 60% | Active
12 | NC1=NS(=O)(=O)N=C(N)C1 | > 4 | – | 0% | Active
13 | CNC(=S)N/N=C/c1ccc([N+](=O)[O-])o1 | > 4 | – | 22% | Active
14 | C=C(C)CNC(=O)N/N=C/c1ccc([N+](=O)[O-])o1 | > 4 | – | 6% | Active
15 | O=C(/C=C/c1ccc([N+](=O)[O-])o1)NCCCl | > 4 | – | 13% | Active
16 | CNC(=S)N/N=C/C=C/c1ccc([N+](=O)[O-])o1 | > 4 | – | 9% | Active
17 | CCCCNC(=O)N/N=C/c1ccc([N+](=O)[O-])s1 | > 4 | – | 18% | Active
18 | CCCCNC(=O)c1ccc2no[n+]([O-])c2c1 | > 4 | – | 12% | Active
19 | CCCCNC(=O)/C=C/c1ccc([N+](=O)[O-])o1 | > 4 | – | 25% | Active
20 | CN(CCCN(C)Cc1cccc2ccccc12)Cc1cccc2ccccc12 | > 4 | – | 55% | Active
21 | CCCCNC(=O)N/N=C/c1c(C)no[n+]1[O-] | > 4 | – | 2% | Active
22 | COC(=O)N/N=C/c1ccc2no[n+]([O-])c2c1 | > 4 | – | 3% | Active
23 | [O-][n+]1onc2ccc(CBr)cc21 | > 4 | – | 10% | Active
24 | O=C(O)c1ccc(-c2nsc(CO)n2)cc1 | > 4 | – | 15% | Active
25 | CCCCCCOC(=O)N/N=C/C=C/c1ccc([N+](=O)[O-])o1 | > 4 | – | 39% | Active
26 | CCCCNC(=O)N/N=C/C=C/c1ccc([N+](=O)[O-])o1 | > 4 | – | 1% | Active
27 | O=[N+]([O-])c1ccc(N2CCOCC2)c([N+](=O)[O-])c1 | > 4 | – | 19% | Active
28 | C=CCNC(=S)N/N=C/c1cccs1 | > 4 | – | 2% | Active
29 | CCCCNS(=O)(=O)NCCCC | > 4 | – | 0% | Active

The next lines start with results.

Row | Ratio [1] | inhibition [3] | inhibition [4] | SMILES | Activity [2]
30 | > 4 | 35% | 93% | O=S(=O)(c1ccccc1)c1no[n+]([O-])c1S(=O)(=O)c1ccccc1 | Active
31 | > 4 | 27% | 73% | [O-][n+]1onc2ccc(/C=C/c3cccs3)cc21 | Active
32 | > 4 | 47% | 100% | O=C(N/N=C/C=C/c1ccc([N+](=O)[O-])o1)Nc1ccc2ccccc2c1 | Active
33 | > 4 | 13% | 80% | [O-][n+]1onc2ccc(/C=C/c3ccc4nonc4c3)cc21 | Active
34 | > 4 | 25% | 100% | O=[N+]([O-])c1ccc(/C=N/NC(=S)Nc2ccccc2)s1 | Active
35 | > 4 | 36% | 82% | NC(=O)N/N=C/c1ccc(OCc2ccc3no[n+]([O-])c3c2)cc1 | Active
36 | > 4 | 84% | 77% | O=C1C(=Cc2ccc([N+](=O)[O-])s2)C(=O)N(Cc2ccccc2)S(=O)(=O)N1Cc1ccccc1 | Active
37 | > 4 | 45% | 75% | C=CCNC(=S)N/N=C\c1ccccc1OCc1ccc2no[n+]([O-])c2c1 | Active
38 | > 4 | 75% | 100% | O=[N+]([O-])c1ccc(/C=C/C=N/NC(=S)Nc2ccccc2)o1 | Active
39 | > 4 | 47% | 88% | [O-][n+]1onc2ccc(/C=C/Sc3ccc(F)cc3)cc21 | Active
40 | > 4 | – | 25% | CC1[N+]([O-])=c2ccc(Cc3ccccc3)cc2=[N+]1[O-] (stereo unspecified) | Active
41 | > 4 | – | 45% | O=C(N/N=C/C=C/c1ccc([N+](=O)[O-])o1)Oc1ccccc1 | Active
42 | > 4 | – | 41% | Cc1c(CNc2cccc3ccccc23)no[n+]1[O-] | Active
43 | > 4 | – | 36% | CC1(C)[N+]([O-])=c2ccc(C3OCCO3)cc2=[N+]1[O-] | Active
44 | > 4 | – | 0% | N#Cc1ccc(C=Cc2ccc3no[n+]([O-])c3c2)cc1 | Active
45 | > 4 | 0% | 100% | [O-][n+]1onc2ccc(/C=N/N=C/c3cc(Br)ccc3O)cc21 | Active
46 | > 4 | – | 8% | COC(=O)/C=C/c1ccc2no[n+]([O-])c2c1 | Active

Row | Ratio [1] | inhibition [3] | inhibition [4] | SMILES | Activity [2]
47 | > 4 | – | 0% | O=Cc1ccc(OCc2ccc3no[n+]([O-])c3c2)cc1 | Active
48 | > 4 | – | 2% | [O-][N+]1=c2ccc(/C=N/O)cc2=[N+]([O-])C12CCCC2 | Active
49 | > 4 | – | 33% | [O-][n+]1onc2ccc(C=Cc3ccc(C(F)(F)F)cc3)cc21 | Active
50 | > 4 | – | 27% | CCCCNC(=O)N/N=C/c1c(-c2ccccc2)no[n+]1[O-] | Active
51 | > 4 | – | 11% | O=[N+]([O-])c1ccccc1C=Cc1ccc2no[n+]([O-])c2c1 | Active
52 | > 4 | – | 10% | CCOC(=O)CN(Cc1ccc(OC)cc1)c1ccc([N+](=O)[O-])cc1[N+](=O)[O-] | Active
53 | > 4 | – | 34% | O=[N+]([O-])c1ccc(/N=C/c2ccccc2[N+](=O)[O-])cc1 | Active
54 | > 4 | – | 4% | CCCN(CCC(C)C1CC=C(C)CC1)Cc1ccc2c(c1)=[N+]([O-])C(C)(C)[N+]=2[O-] (stereo unspecified) | Active
55 | > 4 | – | 0% | [O-][n+]1onc2ccc(/C=C\c3ccccc3)cc21 | Active
56 | > 4 | – | 48% | C=C(C)CNC(=O)Oc1ccccc1 | Active
57 | > 4 | – | 4% | CCCCCCNC(=O)N/N=C/c1c(-c2ccccc2)no[n+]1[O-] | Active
58 | > 4 | – | 5% | [O-][n+]1onc2ccc(/C=C\c3ccc(Cl)cc3)cc21 | Active
59 | > 4 | – | 76% | O=S(=O)(NCc1ccccc1)NCc1ccccc1 | Active
60 | > 4 | – | 0% | COc1nn(CCOCCN2CCN(C/C=C/c3ccccc3)CC2)c2ccc([N+](=O)[O-])cc12 | Active
61 | > 4 | – | 27% | O=C(N/N=C/c1ccc([N+](=O)[O-])o1)Oc1ccccc1 | Active
62 | > 4 | – | 0% | CC1(C)[N+]([O-])=c2ccc(/C=C/c3ccccc3)cc2=[N+]1[O-] | Active
63 | > 4 | 47% | 93% | Nc1ccc(-c2ccccc2)cc1[N+](=O)[O-] | –
